From ChEMBL document CHEMBL5523690, “Synergistic effect of tryptamine-urea derivatives to overcome the chromosomally-mediated colistin resistance in Klebsiella pneumoniae” (Bioorg Med Chem, 2024)

Experiments:
Format in all cases: functional
[1] = system: Escherichia coli; test: Antibacterial activity against Escherichia coli ATCC25922 assessed as inhibition of visible bacterial growth measured after 20 hrs under aerobic condition by two fold serial dilution assay
Outline: (§1)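 Broth microdilution following EUCAST. Compound was tested at final well concentrations of 0.25–128 µg/mL against 5.10^5 CFU/mL inoculum, incubated 20 h at 37 °C aerobically. MIC was taken as the lowest concentration with no visible growth. There were three independent experiments per strain.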

[2] = system: Klebsiella pneumoniae; test: Antibacterial activity against Klebsiella pneumoniae ATCC700603 assessed as inhibition of visible bacterial growth measured after 20 hrs under aerobic condition by two fold serial dilution assay; outline: as §1
[3] = system: Pseudomonas aeruginosa; test: Antibacterial activity against Pseudomonas aeruginosa ATCC27853 assessed as inhibition of visible bacterial growth measured after 20 hrs under aerobic condition by two fold serial dilution assay; outline: as §1
[4] = system: Escherichia coli; test: Antibacterial activity against colistin resistant Escherichia coli NTCC 13846 harboring mcr-1 gene assessed as inhibition of visible bacterial growth measured after 20 hrs under aerobic condition by two fold serial dilution assay
[5] = system: Escherichia coli; test: Antibacterial activity against colistin resistant Escherichia coli A50 harboring mcr-1 gene assessed as inhibition of visible bacterial growth measured after 20 hrs under aerobic condition by two fold serial dilution assay
[6] = system: Klebsiella pneumoniae; test: Antibacterial activity against chromosomally-mediated resistant Klebsiella pneumoniae BA03057 assessed as inhibition of visible bacterial growth measured after 20 hrs under aerobic condition by two fold serial dilution assay
[7] = system: Pseudomonas aeruginosa; test: Antibacterial activity against chromosomally-mediated colistin resistant Pseudomonas aeruginosa 15080 assessed as inhibition of visible bacterial growth measured after 20 hrs under aerobic condition by two fold serial dilution assay
[8] = system: Pseudomonas aeruginosa; test: Antibacterial activity against chromosomally-mediated colistin resistant Pseudomonas aeruginosa 10039 assessed as inhibition of visible bacterial growth measured after 20 hrs under aerobic condition by two fold serial dilution assay
[9] = system: Pseudomonas aeruginosa; test: Antibacterial activity against chromosomally-mediated colistin resistant Pseudomonas aeruginosa 1002 assessed as inhibition of visible bacterial growth measured after 20 hrs under aerobic condition by two fold serial dilution assay
[10] = system: Klebsiella pneumoniae; test: Synergistic antibacterial activity against Klebsiella pneumoniae BA03057 assessed as fractional inhibitory concentration index incubated for 24 hrs under aerobic condition in presence of colistin by checkerboard assay
Outline: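 Checkerboard against KP BA03057 at 5.10^5 CFU/mL. Colistin was two-fold diluted 0–64 µg/mL across compound two-fold diluted 0–100 µM. Plates were incubated 24 h at 37 °C aerobically and absorbance read at 600 nm. FICI = MIC(compound, combined)/MIC(compound alone) + MIC(colistin, combined)/MIC(colistin alone), with synergy at FICI < 0.5. Plates were run in duplicate.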

[11] = system: Escherichia coli; test: Colistin adjuvant activity against colistin-resistant Escherichia coli A50 assessed as antibacterial effect by measuring colistin MIC incubated for 24 hrs under aerobic condition by two fold serial dilution method
[12] = system: Klebsiella pneumoniae; test: Colistin adjuvant activity against colistin-resistant Klebsiella pneumoniae BA03057 assessed as antibacterial effect by measuring colistin MIC incubated for 24 hrs under aerobic condition by two fold serial dilution method
[13] = system: Escherichia coli; test: Colistin adjuvant activity against colistin-resistant Escherichia coli A50 assessed as colistin MIC by measuring potentiation fold incubated for 24 hrs under aerobic condition by two fold serial dilution method relative to colistin alone
[14] = system: Klebsiella pneumoniae; test: Colistin adjuvant activity against colistin-resistant Klebsiella pneumoniae BA03057 assessed as colistin MIC by measuring potentiation fold incubated for 24 hrs under aerobic condition by two fold serial dilution method relative to colistin alone

Compound	MIC [1] [µg/mL]	MIC [2] [µg/mL]	MIC [3] [µg/mL]	MIC [4] [µg/mL]	MIC [5] [µg/mL]	MIC [6] [µg/mL]	MIC [7] [µg/mL]	MIC [8] [µg/mL]	MIC [9] [µg/mL]	fractional inhibitory concentration index (FICI) [10]	MIC [11] [µg/mL]	MIC [12] [µg/mL]	fold change (FC) [13]	fold change (FC) [14]
O=C(NCCc1c[nH]c2ccccc12)Nc1ccc(Cl)cc1	> 128	> 128	> 128	> 128	> 128	> 128	> 128	> 128	> 128	0.276	4	4	0.5	0.062
O=C(NCCc1c[nH]c2ccccc12)Nc1ccccc1	> 128	> 128	> 128	> 128	> 128	> 128	> 128	> 128	> 128		8	8	1	0.125
O=C(NCCc1c[nH]c2ccccc12)Nc1ccc(Br)cc1	> 128	> 128	> 128	> 128	> 128	> 128	> 128	> 128	> 128		2	8	0.25	0.125
O=C(NCCc1c[nH]c2ccccc12)Nc1ccccc1F	> 128	> 128	> 128	> 128	> 128	> 128	> 128	> 128	> 128		8	8	1	0.125
O=C(NCCc1c[nH]c2ccccc12)Nc1ccc(F)cc1	> 128	> 128	> 128	> 128	> 128	> 128	> 128	> 128	> 128		4	8	0.5	0.125
CCCNC(=O)NCCc1c[nH]c2ccccc12	> 128	> 128	> 128	> 128	> 128	> 128	> 128	> 128	> 128		4	8	0.5	0.125
O=C(NCCc1c[nH]c2ccccc12)NCc1ccccc1	> 128	> 128	> 128	> 128	> 128	> 128	> 128	> 128	> 128		4	8	0.5	0.125
CC(C)c1ccc(NC(=O)NCCc2c[nH]c3ccccc23)cc1	> 128	> 128	> 128	> 128	> 128	> 128	> 128	> 128	> 128		4	16	0.5	0.25
COc1ccc(NC(=O)NCCc2c[nH]c3ccccc23)cc1	> 128	> 128	> 128	> 128	> 128	> 128	> 128	> 128	> 128		4	16	0.5	0.25
O=C(NCCc1c[nH]c2ccccc12)Nc1ccccc1Cl	> 128	> 128	> 128	> 128	> 128	> 128	> 128	> 128	> 128		8	8	1	0.125
COLISTIN	0.25	0.5	2	2	8	64	2	4	2					
Cc1ccc(NC(=O)NCCc2c[nH]c3ccccc23)cc1	> 128	> 128	> 128	> 128	> 128	> 128	> 128	> 128	> 128		4	8	0.5	0.125
CC(C)(C)NC(=O)NCCc1c[nH]c2ccccc12	> 128	> 128	> 128	> 128	> 128	> 128	> 128	> 128	> 128		8	8	1	0.125
O=C(NCCc1c[nH]c2ccccc12)Nc1cc(Cl)cc(Cl)c1	> 128	> 128	> 128	> 128	> 128	> 128	> 128	> 128	> 128		2	2	0.25	0.031
O=C(NCCc1c[nH]c2ccccc12)Nc1cccc(Br)c1	> 128	> 128	> 128	> 128	> 128	> 128	> 128	> 128	> 128		8	8	1	0.125
